This is an account of results in ChEMBL document CHEMBL4118153, “Exploiting polarity and chirality to probe the Hsp90 C-terminus” (Bioorg Med Chem, 2018).

Activity calls are given as the source filed them. The calls are words filed in the database; no cut-off is given here.

For one series, the system named is MCF7. The series can be described thus: Antiproliferative activity against human MCF7 cells after 72 hrs by MTS/PMS assay. It is filed as functional, cell-based. To be noted: MCF7, 72 h. The essentials:
(§1)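 Cells were grown in 1:1 Advanced DMEM/F12 with non-essential amino acids, 2 mM L-glutamine, penicillin/streptomycin and 10% FBS at 37 °C, 5% CO2. They were seeded at 2000/well and left to attach overnight, then exposed to serial compound dilutions (1% DMSO final) for 72 h. Viable cells were read with an […] proliferation kit and normalized to 1% DMSO controls (100%). IC50 came from separate triplicate experiments.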

The subject of series [1] is SK-BR-3. The series can be described thus: Antiproliferative activity against human SKBR3 cells after 72 hrs by MTS/PMS assay. The settings on record: SK-BR-3, 72 h. It is filed as functional, cell-based. A digest of the protocol: as §1
Series [2] has as its target T1, Heat shock protein HSP90 (Homo sapiens, UniProt P07900+P08238). The series can be described thus: Inhibition of Hsp90 C-terminal domain in human MCF7 cells assessed as effect on heat shock response-induced Hsp90 level at 0.5 to 5 fold antiproliferative EC50 after 24 hrs by Western blot analysis. It is filed as cell-based. The settings on record: mcf7, 24 h. A digest of the protocol: (§2)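 MCF-7 cells, cultured as for proliferation, were treated for 24 h with compound in DMSO (1% final) or DMSO vehicle. Cells were harvested in cold PBS and lysed on ice for 1 h in RIPA with 1 mM PMSF, 2 mM orthovanadate and protease inhibitors. Lysates were cleared at 14000g, quantified by BCA, and 20 μg protein was run reducing, blotted to nitrocellulose and probed with specific antibodies plus HRP secondary, with chemiluminescent detection.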
(In western blotting, separated proteins are transferred to a membrane and probed.)

Series [3] addresses T1, Heat shock protein HSP90. Put plainly: Inhibition of Hsp90 C-terminal domain in human MCF7 cells assessed as effect on heat shock response-induced Hsp70 level at 0.5 to 5 fold antiproliferative EC50 after 24 hrs by Western blot analysis. The settings on record: mcf7, 24 h. It is filed as cell-based. A digest of the protocol:
as §2

Series [4] concerns the target T1, Heat shock protein HSP90. Put plainly: Inhibition of Hsp90 C-terminal domain in human MCF7 cells assessed as induction of CDK6 degradation at 0.5 to 5 fold antiproliferative EC50 after 24 hrs by Western blot analysis. It is filed as cell-based. A digest of the protocol: as §2
Series [5] concerns the target T1, Heat shock protein HSP90. The series can be described thus: Inhibition of Hsp90 C-terminal domain in human MCF7 cells assessed as induction of ERalpha degradation at 0.5 to 5 fold antiproliferative EC50 after 24 hrs by Western blot analysis. It is filed as cell-based. A digest of the protocol:
as §2

In series [6] the target is T1, Heat shock protein HSP90. The series can be described thus: Inhibition of Hsp90 C-terminal domain in human MCF7 cells assessed as induction of Her2 degradation at 0.5 to 5 fold antiproliferative EC50 after 24 hrs by Western blot analysis. It is filed as cell-based. The essentials:
as §2

For series [7], the system named is SK-BR-3. The series can be described thus: Antiproliferative activity against human SKBR3 cells. It is filed as functional, cell-based. The essentials:
as §1

A word on the EC50: it is the concentration giving half of the maximal effect. A low value points to a more potent agent. Take `COCCN1CCCC(Oc2ccc3cc(NC(=O)c4ccc(OC)c(-c5cccc(OC)c5)c4)c(=O)oc3c2C)C1` (stereo not drawn): the EC50 was determined as 13300 nM in the series on MCF7 and 7000 nM with SK-BR-3 [1].
On the same counts, the results for `COCCN1CCC(Oc2ccc([C@H]3CC[C@H](NC(=O)c4ccc(OC)c(-c5cccc(OC)c5)c4)CC3)cc2)CC1` are 520 nM and 363 nM.
On the same counts, the results for `COCCN1CCC(Oc2ccc3cc(NC(=O)c4ccc(OC)c(-c5cccc(OC)c5)c4)c(=O)oc3c2C)CC1` are 2100 nM and 4000 nM.
As for `COc1cccc(-c2cc(C(=O)Nc3cc4ccc(O[C@H]5CC[C@H](N(C)C)CC5)c(C)c4oc3=O)ccc2OC)c1`, the “inhibition (INH)” value at Heat shock protein HSP90 [2] and at Heat shock protein HSP90 [3] was “Not Active” each time. Besides, the inhibition result at Heat shock protein HSP90 [4], on Heat shock protein HSP90 [5] and at Heat shock protein HSP90 [6] was “Active” throughout.
Molecule `COc1cccc(-c2cc(C(=O)Nc3cc4ccc(O[C@@H]5OC(C)(C)[C@H](OC)[C@@H](O)[C@H]5O)c(C)c4oc3=O)ccc2OC)c1` had a concentration for a half-maximal effect (EC50) with SK-BR-3 [7] of 7000 nM.
`COc1cccc(-c2cc(C(=O)N[C@H]3CC[C@H](c4ccc(OC5CCN(CCO)CC5)cc4)CC3)ccc2OC)c1`: the half-maximal effective concentration (EC50) in the series on MCF7 came to 380 nM; in the series with SK-BR-3 [1], 285 nM.
Regarding `COc1cccc(-c2cc(C(=O)N[C@H]3CC[C@H](c4ccc(OC5CCCN(CCO)C5)cc4)CC3)ccc2OC)c1` (stereo partly drawn), the EC50 in the series with MCF7 came out at 625 nM; in the series on SK-BR-3 [1], 450 nM.
With `CO[C@@H]1[C@@H](OC(N)=O)[C@@H](O)[C@H](Oc2ccc3c(O)c(NC(=O)c4ccc(O)c(CC=C(C)C)c4)c(=O)oc3c2C)OC1(C)C` [NOVOBIOCIN], the EC50 with SK-BR-3 [7] is 700000 nM.
`COc1cccc(-c2cc(C(=O)Nc3cc4ccc(OC5CCCN(CCO)C5)c(C)c4oc3=O)ccc2OC)c1` (stereo not drawn): the EC50 stood at 2660 nM in the series with MCF7 and 1700 nM in the series on SK-BR-3 [1].
Turning to `COc1cccc(-c2cc(C(=O)Nc3cc4ccc(O[C@H]5CC[C@@H](N)CC5)c(C)c4oc3=O)ccc2OC)c1`, the “inhibition (INH)” value on Heat shock protein HSP90 [2] and on Heat shock protein HSP90 [3] was “Not Active” each time. In addition, the inhibition entry on Heat shock protein HSP90 [4], on Heat shock protein HSP90 [5] and at Heat shock protein HSP90 [6] was “Active” each time.
In the case of `COc1cccc(-c2cc(C(=O)Nc3cc4ccc(O[C@H]5CC[C@H](N)CC5)c(C)c4oc3=O)ccc2OC)c1`, the “inhibition (INH)” value at Heat shock protein HSP90 [2] and at Heat shock protein HSP90 [3] was “Not Active” in each case. Also, the inhibition entry at Heat shock protein HSP90 [4], at Heat shock protein HSP90 [5] and at Heat shock protein HSP90 [6] was “Active” throughout.
`COc1cccc(-c2cc(C(=O)Nc3cc4ccc(OC5CCN(CCO)CC5)c(C)c4oc3=O)ccc2OC)c1`: the EC50 was 1900 nM in the series with MCF7 and 2100 nM in the series on SK-BR-3 [1].
Take `COCCN1CCCC(Oc2ccc([C@H]3CC[C@H](NC(=O)c4ccc(OC)c(-c5cccc(OC)c5)c4)CC3)cc2)C1` (stereo partly drawn): the EC50 in the series with MCF7 came to 3000 nM; in the series with SK-BR-3 [1], 900 nM.
